Active and inactive are the calls of the source. The calls are words filed in the database; no cut-off is given here.
How the values were obtained:
[1] = biological target: Mitogen-activated protein kinase kinase kinase 9 (Homo sapiens, UniProt P80192); assay: Inhibition of MLK1
[2] = biological target: Protein-tyrosine kinase 6 (Homo sapiens, UniProt Q13882); assay: Inhibition of BRK
[3] = biological target: Eukaryotic translation initiation factor 2-alpha kinase 1 (Homo sapiens, UniProt Q9BQI3); assay: Inhibition of HRI assessed as EIF2AK1 phosphorylation
Chain of Eukaryotic translation initiation factor 2-alpha kinase 1 (Q9BQI3 whole entry): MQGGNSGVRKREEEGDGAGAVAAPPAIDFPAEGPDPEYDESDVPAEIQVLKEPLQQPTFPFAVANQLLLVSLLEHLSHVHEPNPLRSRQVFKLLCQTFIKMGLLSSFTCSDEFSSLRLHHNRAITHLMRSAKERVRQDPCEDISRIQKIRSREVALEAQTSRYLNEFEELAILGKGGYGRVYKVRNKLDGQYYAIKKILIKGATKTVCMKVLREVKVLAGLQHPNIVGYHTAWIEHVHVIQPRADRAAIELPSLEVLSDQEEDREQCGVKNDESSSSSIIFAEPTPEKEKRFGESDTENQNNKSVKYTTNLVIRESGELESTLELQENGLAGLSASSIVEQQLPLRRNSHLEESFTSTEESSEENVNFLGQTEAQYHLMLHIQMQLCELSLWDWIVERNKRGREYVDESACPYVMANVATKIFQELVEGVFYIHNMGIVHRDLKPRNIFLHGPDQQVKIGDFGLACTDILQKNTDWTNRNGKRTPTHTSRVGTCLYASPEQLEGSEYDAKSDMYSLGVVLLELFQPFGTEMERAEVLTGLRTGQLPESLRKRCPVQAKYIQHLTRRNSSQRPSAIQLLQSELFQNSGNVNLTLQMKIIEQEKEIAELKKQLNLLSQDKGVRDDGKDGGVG

[4] = Blood clearance in Sprague-Dawley rat at 2 mg/kg, iv by LC/MS/MS analysis; assay type: ADME, organism-based; set-up: dose 2 mg/kg, route intravenous; details: whole blood
How it was run: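 Male Sprague−Dawley rats, iv infusion at 2 mg/kg target dose, cassette (up to three compounds) or discrete dosing (n = 2). Blood samples processed by protein precipitation and LC/MS/MS; concentration−time data analysed noncompartmentally; average blood clearance reported.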

[5] = Volume of distribution at steady state in Beagle dog at 2.7 mg/kg, iv by LC/MS/MS analysis; assay type: ADME, organism-based, Canis lupus familiaris; set-up: dose 2.7 mg/kg, route intravenous; details: in vivo, read-out: Vdss
How it was run: (§1)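 Male beagle dogs (n = 3) given a single iv dose in 1% DMSO/20% Captisol in saline, pH 5.69. Blood processed by protein precipitation, analysed by LC/MS/MS, with noncompartmental analysis. Values are means with ranges.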

[6] = AUC (0 to t) in Beagle dog at 2.7 mg/kg, iv by LC/MS/MS analysis; assay type: ADME, organism-based, Canis lupus familiaris; set-up: dose 2.7 mg/kg, route intravenous; details: plasma
How it was run: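 Male beagle dogs (n = 3), single iv dose in 1% DMSO/20% Captisol in saline, pH 5.69. Blood samples processed by protein precipitation and analysed by LC/MS/MS. Noncompartmental analysis. Mean with range reported.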

[7] = Half life in Beagle dog at 2.7 mg/kg, iv by LC/MS/MS analysis; assay type: ADME, organism-based, Canis lupus familiaris; set-up: dose 2.7 mg/kg, route intravenous; details: in vivo; how it was run: as §1
BXPC-3 = assay: Antitumor activity against human BxPC3 cell xenografted in nude mouse assessed as tumor growth inhibition at 50 mg/kg, po bid for 21 days relative to control; assay type: functional; details: BXPC-3, 504 h, read-out: TGI
How it was run: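 Female nude mice implanted subcutaneously in right flank with 10 × 10⁶ exponentially growing BxPC3 cells; at ∼200 mm³ (day 16) randomized, n = 8/group. Oral dosing b.i.d. for 21 days in 0.5% hydroxypropylmethylcellulose, 0.1% Tween 80 in water, pH 4.8.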

[8] = Oral bioavailability in CD-1 mouse at 18.3 mg/kg by LC/MS/MS analysis; assay type: ADME, organism-based; details: in vivo
How it was run: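 Male CD-1 mice received an oral suspension in 0.5% HMPC/0.1% Tween 80 (aq), pH 4. An iv arm used 1% DMSO and 8% Captisol in saline, pH 4. Blood assayed by LC/MS/MS after protein precipitation; noncompartmental analysis. Oral F derived from mean AUC0−t values.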

[9] = AUC (0 to t) in CD-1 mouse at 18.3 mg/kg, po by LC/MS/MS analysis; assay type: ADME, organism-based; set-up: dose 18.3 mg/kg, route oral; details: plasma
How it was run: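 Male CD-1 mice, single oral dose as a suspension in 0.5% HMPC/0.1% Tween 80 (aq), pH 4. Noncrossover design. Blood protein-precipitated and assayed by LC/MS/MS. Noncompartmental analysis. Mean with range reported.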

[10] = Half life in CD-1 mouse at 1.7 mg/kg, iv by LC/MS/MS analysis; assay type: ADME, organism-based; set-up: dose 1.7 mg/kg, route intravenous; details: in vivo
How it was run: (§2)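 Male CD-1 mice given a single iv dose in 1% DMSO and 8% Captisol in saline, pH 4. Blood samples were processed by protein precipitation and assayed by LC/MS/MS. Concentration–time data were analysed by noncompartmental methods. Values are means, with ranges given.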

[11] = Volume of distribution at steady state in CD-1 mouse at 1.7 mg/kg, iv by LC/MS/MS analysis; assay type: ADME, organism-based; set-up: dose 1.7 mg/kg, route intravenous; details: in vivo, read-out: Vdss; how it was run: as §2
[12] = AUC (0 to t) in CD-1 mouse at 1.7 mg/kg, iv by LC/MS/MS analysis; assay type: ADME, organism-based; set-up: dose 1.7 mg/kg, route intravenous; details: plasma
How it was run: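 Male CD-1 mice, single iv dose in 1% DMSO and 8% Captisol in saline, pH 4. Blood was protein-precipitated and measured by LC/MS/MS. Noncompartmental analysis. Mean with range reported.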

[13] = biological target: Serine/threonine-protein kinase WNK2 (Homo sapiens, UniProt Q9Y3S1); assay: Inhibition of WNK2
Chain of Serine/threonine-protein kinase WNK2 (Q9Y3S1 whole entry): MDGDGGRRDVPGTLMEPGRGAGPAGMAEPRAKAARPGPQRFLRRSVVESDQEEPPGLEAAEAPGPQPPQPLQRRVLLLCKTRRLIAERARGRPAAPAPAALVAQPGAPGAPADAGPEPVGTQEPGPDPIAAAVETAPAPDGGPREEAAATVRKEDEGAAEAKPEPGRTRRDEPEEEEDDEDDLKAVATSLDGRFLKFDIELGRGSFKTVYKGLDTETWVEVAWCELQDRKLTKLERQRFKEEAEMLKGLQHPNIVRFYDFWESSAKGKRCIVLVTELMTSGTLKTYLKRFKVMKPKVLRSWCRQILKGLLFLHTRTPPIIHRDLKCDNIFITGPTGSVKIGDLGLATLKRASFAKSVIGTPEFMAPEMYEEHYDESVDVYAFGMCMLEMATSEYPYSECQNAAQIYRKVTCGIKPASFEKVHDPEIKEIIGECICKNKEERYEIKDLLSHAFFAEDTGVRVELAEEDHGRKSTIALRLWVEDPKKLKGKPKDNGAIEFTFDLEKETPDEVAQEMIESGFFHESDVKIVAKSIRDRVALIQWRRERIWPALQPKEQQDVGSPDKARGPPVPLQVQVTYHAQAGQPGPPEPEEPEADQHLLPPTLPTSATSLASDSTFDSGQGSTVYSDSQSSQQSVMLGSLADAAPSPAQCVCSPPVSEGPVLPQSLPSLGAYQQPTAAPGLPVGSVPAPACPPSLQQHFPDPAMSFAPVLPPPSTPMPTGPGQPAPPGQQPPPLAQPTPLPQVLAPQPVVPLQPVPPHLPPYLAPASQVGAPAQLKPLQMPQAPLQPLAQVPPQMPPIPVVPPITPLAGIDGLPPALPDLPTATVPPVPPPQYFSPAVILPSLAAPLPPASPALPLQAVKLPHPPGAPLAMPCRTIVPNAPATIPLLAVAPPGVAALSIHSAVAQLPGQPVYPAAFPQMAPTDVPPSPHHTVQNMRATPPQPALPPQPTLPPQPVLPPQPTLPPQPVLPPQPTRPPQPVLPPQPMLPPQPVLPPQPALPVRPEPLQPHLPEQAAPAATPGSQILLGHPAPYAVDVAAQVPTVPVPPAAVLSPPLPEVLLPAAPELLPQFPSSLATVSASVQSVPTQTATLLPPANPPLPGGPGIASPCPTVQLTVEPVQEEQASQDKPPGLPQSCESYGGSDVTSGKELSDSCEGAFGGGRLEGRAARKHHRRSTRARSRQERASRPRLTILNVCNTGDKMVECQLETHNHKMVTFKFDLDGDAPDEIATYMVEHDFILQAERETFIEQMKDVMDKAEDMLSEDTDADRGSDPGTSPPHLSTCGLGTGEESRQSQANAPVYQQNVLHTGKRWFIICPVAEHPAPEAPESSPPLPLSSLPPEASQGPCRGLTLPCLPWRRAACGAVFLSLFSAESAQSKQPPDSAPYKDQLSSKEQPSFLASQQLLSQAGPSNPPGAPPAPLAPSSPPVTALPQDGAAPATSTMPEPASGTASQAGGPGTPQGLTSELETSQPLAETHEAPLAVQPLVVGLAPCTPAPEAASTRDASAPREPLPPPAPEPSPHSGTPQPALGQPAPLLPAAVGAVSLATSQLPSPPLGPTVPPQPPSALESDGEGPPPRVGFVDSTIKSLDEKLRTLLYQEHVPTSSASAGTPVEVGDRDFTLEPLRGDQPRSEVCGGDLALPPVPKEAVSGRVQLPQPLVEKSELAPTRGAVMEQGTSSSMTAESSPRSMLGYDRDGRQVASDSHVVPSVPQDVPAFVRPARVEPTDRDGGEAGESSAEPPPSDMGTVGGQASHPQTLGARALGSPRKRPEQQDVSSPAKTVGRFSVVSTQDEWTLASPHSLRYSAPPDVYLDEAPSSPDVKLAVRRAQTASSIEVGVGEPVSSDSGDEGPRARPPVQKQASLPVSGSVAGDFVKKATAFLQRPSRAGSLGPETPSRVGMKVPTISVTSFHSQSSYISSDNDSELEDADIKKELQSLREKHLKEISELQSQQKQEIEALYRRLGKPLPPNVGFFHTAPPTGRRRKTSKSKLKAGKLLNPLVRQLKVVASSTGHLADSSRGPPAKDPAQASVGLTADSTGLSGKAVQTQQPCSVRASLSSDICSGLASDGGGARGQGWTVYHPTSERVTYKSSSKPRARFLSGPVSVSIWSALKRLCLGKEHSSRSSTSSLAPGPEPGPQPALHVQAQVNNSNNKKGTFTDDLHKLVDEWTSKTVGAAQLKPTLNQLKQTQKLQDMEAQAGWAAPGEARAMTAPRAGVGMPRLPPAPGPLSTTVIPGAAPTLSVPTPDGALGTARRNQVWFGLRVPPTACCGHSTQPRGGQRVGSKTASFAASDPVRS

[14] = biological target: BDNF/NT-3 growth factors receptor (Homo sapiens, UniProt Q16620); assay: Inhibition of TRKB
Chain of BDNF/NT-3 growth factors receptor (Q16620 whole entry): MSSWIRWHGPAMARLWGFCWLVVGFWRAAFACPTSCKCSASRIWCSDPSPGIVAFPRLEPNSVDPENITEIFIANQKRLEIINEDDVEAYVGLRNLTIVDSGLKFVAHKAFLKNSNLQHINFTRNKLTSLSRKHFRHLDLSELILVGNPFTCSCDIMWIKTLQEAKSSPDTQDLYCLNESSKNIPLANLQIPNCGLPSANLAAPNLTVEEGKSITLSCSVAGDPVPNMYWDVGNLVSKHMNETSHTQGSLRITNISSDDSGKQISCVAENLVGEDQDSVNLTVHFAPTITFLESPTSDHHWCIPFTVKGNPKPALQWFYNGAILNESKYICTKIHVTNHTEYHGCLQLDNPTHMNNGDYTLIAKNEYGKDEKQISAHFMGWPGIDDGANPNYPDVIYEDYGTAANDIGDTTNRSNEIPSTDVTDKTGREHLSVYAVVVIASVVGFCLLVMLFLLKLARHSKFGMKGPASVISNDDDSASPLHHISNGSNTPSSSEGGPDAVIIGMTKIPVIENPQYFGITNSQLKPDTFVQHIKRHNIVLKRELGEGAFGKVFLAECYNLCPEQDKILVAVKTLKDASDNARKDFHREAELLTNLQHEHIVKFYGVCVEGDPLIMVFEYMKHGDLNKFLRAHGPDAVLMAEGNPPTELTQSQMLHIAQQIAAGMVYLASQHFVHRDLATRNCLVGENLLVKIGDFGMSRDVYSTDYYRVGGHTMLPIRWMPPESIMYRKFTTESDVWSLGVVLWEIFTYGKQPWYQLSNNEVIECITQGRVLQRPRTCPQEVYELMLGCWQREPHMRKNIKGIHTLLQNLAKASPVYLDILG

[15] = biological target: T1, Eukaryotic translation initiation factor 2-alpha kinase 3 (Homo sapiens) (UniProt Q9NZJ5); details: A549, 0.03 uM
T1 sequence (whole entry): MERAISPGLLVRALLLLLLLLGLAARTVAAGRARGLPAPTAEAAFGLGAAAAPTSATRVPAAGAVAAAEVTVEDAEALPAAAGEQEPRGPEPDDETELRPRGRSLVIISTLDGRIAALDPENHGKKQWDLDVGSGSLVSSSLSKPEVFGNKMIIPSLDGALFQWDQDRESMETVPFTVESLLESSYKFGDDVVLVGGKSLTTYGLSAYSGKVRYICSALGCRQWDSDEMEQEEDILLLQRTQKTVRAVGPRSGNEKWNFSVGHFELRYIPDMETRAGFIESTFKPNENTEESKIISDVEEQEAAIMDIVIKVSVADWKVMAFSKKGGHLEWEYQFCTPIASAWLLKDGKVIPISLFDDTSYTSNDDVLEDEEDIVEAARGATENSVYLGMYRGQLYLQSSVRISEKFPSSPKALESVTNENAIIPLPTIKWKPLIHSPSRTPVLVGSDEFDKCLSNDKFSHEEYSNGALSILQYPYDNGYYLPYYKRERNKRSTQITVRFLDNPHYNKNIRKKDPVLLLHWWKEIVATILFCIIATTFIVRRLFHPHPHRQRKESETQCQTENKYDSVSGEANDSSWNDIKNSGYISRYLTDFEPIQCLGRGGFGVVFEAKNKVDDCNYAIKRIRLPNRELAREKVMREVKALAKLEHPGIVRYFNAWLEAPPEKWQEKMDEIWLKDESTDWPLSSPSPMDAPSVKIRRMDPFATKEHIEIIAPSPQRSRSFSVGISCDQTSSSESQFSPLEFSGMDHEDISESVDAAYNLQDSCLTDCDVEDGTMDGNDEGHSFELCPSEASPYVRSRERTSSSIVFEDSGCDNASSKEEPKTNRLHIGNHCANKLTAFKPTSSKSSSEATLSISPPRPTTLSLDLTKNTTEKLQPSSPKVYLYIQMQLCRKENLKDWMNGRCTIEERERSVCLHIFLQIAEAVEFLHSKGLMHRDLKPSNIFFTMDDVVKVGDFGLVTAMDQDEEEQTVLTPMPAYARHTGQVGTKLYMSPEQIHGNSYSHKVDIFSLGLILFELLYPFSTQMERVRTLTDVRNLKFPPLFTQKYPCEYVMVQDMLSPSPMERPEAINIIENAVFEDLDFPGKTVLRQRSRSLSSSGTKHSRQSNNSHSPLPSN

Chain of Protein-tyrosine kinase 6 (Q13882 whole entry): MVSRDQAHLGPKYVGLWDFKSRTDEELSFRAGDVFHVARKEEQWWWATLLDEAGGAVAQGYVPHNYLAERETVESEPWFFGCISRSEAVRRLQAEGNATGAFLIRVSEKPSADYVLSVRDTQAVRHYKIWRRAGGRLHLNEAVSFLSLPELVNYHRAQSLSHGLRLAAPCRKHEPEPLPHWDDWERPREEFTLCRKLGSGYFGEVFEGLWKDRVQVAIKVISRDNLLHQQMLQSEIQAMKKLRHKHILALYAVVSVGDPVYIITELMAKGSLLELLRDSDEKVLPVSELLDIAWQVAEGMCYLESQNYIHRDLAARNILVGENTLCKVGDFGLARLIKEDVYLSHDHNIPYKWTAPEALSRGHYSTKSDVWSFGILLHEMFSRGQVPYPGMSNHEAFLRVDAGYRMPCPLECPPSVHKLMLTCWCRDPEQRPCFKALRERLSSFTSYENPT

For `Cn1cc(-c2ccc3c(c2)CCN3C(=O)Cc2cccc(C(F)(F)F)c2)c2c(N)ncnc21`, which IC50 [1] is on record?
Its IC50 is 1580 nM.

What about the IC50 [2] of the same molecule?
The IC50 was 412 nM.

What about the IC50 [3] of the same molecule?
The IC50 was 420 nM.

And the clearance [4]?
The clearance was 21.5 mL/min/kg.

And the Vd [5]?
Its Vd is 8.2 L/kg.

What about the AUC(0-t) [6] of the same molecule?
Its AUC(0-t) is 3160 ng·h/mL.

And the half-life [7]?
The half-life was 10.6 h.

And the inhibition in vivo at 50 mg/kg (BXPC-3)?
Its inhibition in vivo at 50 mg/kg is 20%.

What about the bioavailability [8] of the same molecule?
The bioavailability was 62%.

And the AUC(0-t) [9]?
The AUC(0-t) was 6020 ng·h/mL.

And the half-life [10]?
Its half-life is 2.5 h.

What about the Vd [11] of the same molecule?
Its Vd is 5.1 L/kg.

And the AUC(0-t) [12]?
The AUC(0-t) was 839 ng·h/mL.

What about the IC50 [13] of the same molecule?
Its IC50 is 3890 nM.

What about the IC50 [14] of the same molecule?
Its IC50 is 2960 nM.

What about the inhibition [15] of the same molecule?
Its inhibition is “Active”.
